Measured values reported in ChEMBL document CHEMBL4765486, “Novel Nonsecosteroidal Vitamin D Receptor Modulator Combined with Gemcitabine Enhances Pancreatic Cancer Therapy through Remodeling of the Tumor Microenvironment” (J Med Chem, 2021).
The source made the active and inactive calls.

Tests used:
Mus musculus = assay: Inhibition of GFP-tagged rat LTC-14 cells activation in BALB/c nude mouse xenografted along with luciferase-tagged DSL-6A/C1-Luc cells assessed as reduction in alpha-smooth muscle actin expression in tumor at 500 ug/kg, ip administered once every 3 days for 12 days coadministered with gemcitabine at 100 mg/kg by DAPI staining based laser confocal scanning microscopy; format: functional, organism-based; details: dose 500.0 µg/kg, time 12.0 day
How it was run: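 Tumours were taken from orthotopic co-inoculated nude mice given gemcitabine 100 mg/kg plus compound (500 μg/kg) or calcipotriol (60 μg/kg) ip for 12 days. Sections were fixed in 4% PFA, permeabilised with 0.5% Triton X-100 and blocked in 5% BSA. They were incubated with anti-α-SMA overnight at 4 °C, then an Alexa Fluor 594 secondary for 1 h at 37 °C, DAPI-counterstained and imaged by confocal microscopy.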

[1] = Toxicity in orthotropic xenograft BALB/c nude mouse model of pancreatic cancer co-inoculated with rat DSL-6A/C1-Luc cells and LTC-14-GFP cells assessed as hypercalcemia at 500 ug/kg, ip administered once every 3 days for 12 days coadministered with gemcitabine at 100 mg/kg and measured after 3 days post last dose; format: organism-based; details: in vivo, 0.5 mg/kg, 288 h, dose 500 µg/kg, time 12 day
How it was run: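 Orthotopic DSL-6A/C1-luci/LTC-14-GFP nude mice received gemcitabine 100 mg/kg plus compound 500 μg/kg ip for 12 days. They were sacrificed 3 days after the final dose, and serum was collected for biochemical analysis to assess hypercalcemia.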

DSL-6A/C1 [2] = assay: Potentiation of gemcitabine-induced antitumor activity against luciferase-tagged rat DSL-6A/C1 cells and GFP-tagged LTC-14 cells co-inoculated in orthotropic xenograft BALB/c nude mouse model of pancreatic cancer assessed as inhibition of collagen deposition at 500 ug/kg, ip administered once every 3 days for 12 days coadministered with gemcitabine at 100 mg/kg and measured after 3 days post last dose by Masson staining based assay; format: functional, organism-based; details: dose 500.0 µg/kg, time 12.0 day
How it was run: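 In the same orthotopic co-inoculation model, mice received gemcitabine 100 mg/kg ip every 3 days plus compound 500 μg/kg ip for 12 days. Animals were sacrificed 3 days after the last dose. Pancreatic tumour sections were stained with H&E for tissue structure and with Masson's trichrome for collagen deposition, imaged at ×100.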

LTC-14 [3] = assay: Inhibition of rat LTC-14 cells activation assessed as inhibition of PDGFA mRNA expression at 0.5 uM treated under conditioned media of DSL-6A/C1 cells for 24 hrs by q-PCR analysis; format: functional, cell-based
How it was run: (§1)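 LTC-14 PSCs were exposed for 24 h to conditioned medium from rat DSL-6A/C1 cancer cells containing compound at 0.5 μM. Pdgfa, Pdgfb, Fgf2, Hgf and Periodin mRNA were quantified by RT-qPCR. Three repeats, mean ± SD versus CM alone.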

DSL-6A/C1 [4] = assay: Antiproliferative activity against rat DSL-6A/C1 cells assessed as reduction in cell viability at 0.5 uM incubated for 24 hrs compound treated LTC-14-CM cells by MTT assay; format: functional, cell-based
How it was run: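 LTC-14 PSCs were pretreated with compound for 24 h. Their collected supernatant was used to culture DSL-6A/C1 cells, and proliferation was read by MTT: 4 h incubation with MTT (5 mg/mL stock), absorbance at 570 nm. Run in triplicate, compared with untreated PSC-CM.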

[5] = Cytotoxicity against rat LTC-14 cells assessed as reduction in cell proliferation incubated for 24 hrs by MTT assay; format: cell-based; details: LTC-14, 24 h
LTC-14 [6] = assay: Inhibition of rat LTC-14 cells activation assessed decrease in TGF-beta1 induced collagen 1 protein expression at 0.5 uM incubated for 24 hrs by Western blot analysis; format: functional, cell-based
How it was run: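 LTC-14 cells were treated for 24 h with compound (0.5 μM) plus TGF-β1 (0.5 ng/mL in the text, 5 ng/mL in the methods). Lysates were run on 10% SDS-PAGE, transferred to PVDF and probed with rabbit anti-collagen I, with β-actin as reference. Bands were quantified by densitometry versus TGF-β1 alone.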

[7] = molecular target: T1, Vitamin D3 receptor (Homo sapiens) (UniProt P11473); assay: Agonist activity at VDR (unknown origin) expressed in HEK293 cells co-transfected with pGL4.27-SPP3-Luc and CMV-hRXRalpha and pCMX-Renilla plasmids after 24 hrs by dual luciferase reporter gene assay; format: cell-based; details: filed as agonist, dose 0.0001-1 µM
T1 sequence (whole entry): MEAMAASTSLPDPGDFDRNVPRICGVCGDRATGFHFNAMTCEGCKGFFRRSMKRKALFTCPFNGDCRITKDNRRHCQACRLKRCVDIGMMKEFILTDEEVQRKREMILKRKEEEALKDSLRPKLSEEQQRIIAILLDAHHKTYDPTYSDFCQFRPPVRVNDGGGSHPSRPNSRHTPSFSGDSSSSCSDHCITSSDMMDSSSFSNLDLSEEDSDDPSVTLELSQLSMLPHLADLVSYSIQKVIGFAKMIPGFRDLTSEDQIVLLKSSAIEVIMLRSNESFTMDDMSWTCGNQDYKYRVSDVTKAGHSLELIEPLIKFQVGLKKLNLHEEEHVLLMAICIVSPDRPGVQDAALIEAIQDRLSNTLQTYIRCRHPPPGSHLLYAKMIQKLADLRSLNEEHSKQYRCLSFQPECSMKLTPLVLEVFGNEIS
How it was run: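 HEK293 cells in 48-well plates were transfected per well with 40 ng TK-Spp×3-LUC reporter, 20 ng pCMX-Renilla, 30 ng pENTER-CMV-hRXRα and 100 ng pCMX-VDR using Lipofectamine 2000. Compounds were added 8 h post-transfection, and dual-luciferase activity was read 24 h later. Firefly signal was normalised to Renilla. The experiment was run three times.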

LTC-14 [8] = assay: Inhibition of rat LTC-14 cell activation assessed decrease in TGF-beta1 induced Colla1 mRNA expression at 0.5 uM incubated for 24 hrs by q-PCR analysis; format: functional
How it was run: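 Immortalized rat PSC line LTC-14, about 1×10^5 cells per well, was grown 24 h at 37 °C in 5% CO2. Cells then received compound (0.5 μM) plus TGF-β1 for 24 h; TGF-β1 is stated as 0.5 ng/mL in the text and 5 ng/mL in the methods. Col1a1 and Acta2 mRNA were measured by RT-qPCR. Mean ± SD versus TGF-β1 alone.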

DSL-6A/C1 [9] = assay: Antiproliferative activity against rat DSL-6A/C1 cells assessed as reduction in cell viability at 0.5 uM treated with conditioned media of LTC-14 cells for 24 hrs by MTT assay; format: functional, cell-based
How it was run: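 Rat pancreatic cancer DSL-6A/C1 cells were cultured in supernatant from LTC-14 PSCs (PSC-CM) with compound added at 0.5 μM for 24 h. Viability was then read by MTT: 4 h incubation with MTT (5 mg/mL stock), absorbance at 570 nm. Run in triplicate, compared with PSC-CM alone.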

LTC-14 [10] = assay: Inhibition of rat LTC-14 cells activation assessed as inhibition of Periodin-mRNA expression at 0.5 uM treated under conditioned media of DSL-6A/C1 cells for 24 hrs by q-PCR analysis; format: functional, cell-based; how it was run: as §1
LTC-14 [11] = assay: Inhibition of rat LTC-14 cells activation assessed as reduction in ECM deposition resulting in doxorubicin accumulation in PSC spheres pretreated with compounds followed by doxorubicin addition by laser confocal microscopy analysis; format: functional, cell-based
How it was run: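 LTC-14 cells were grown in 3D culture to form PSC spheres and treated with compounds. Fluorescent doxorubicin was then added, and its penetration into the spheres was imaged by laser confocal microscopy. Three repeats, versus untreated control.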

[12] = Cytotoxicity against rat DSL-6A/C1 cells assessed as reduction in cell proliferation at 0.5 uM incubated for 24 hrs by MTT assay; format: cell-based; details: dsl-6a/c1, 24 h

CCn1cc(C(CC)(CC)c2ccc(OCC(C)O)c(C)c2)cc1C(=O)NCCN1CCN(C)CC1 (stereo not drawn)
active: inhibition (Mus musculus) | Activity (DSL-6A/C1 [2]) | inhibition (LTC-14 [3]) | Activity (DSL-6A/C1 [4]) | inhibition (LTC-14 [6]) | Activity [7] Dose-dependent effect | inhibition (LTC-14 [8]) | inhibition (LTC-14 [10]) | inhibition (LTC-14 [11])
> 10 µM: IC50 [5]
inactive: Activity (DSL-6A/C1 [9])
Non-Toxic: Activity [1] | Activity [12]
